Measured values as given in ChEMBL document CHEMBL1145212, “Fluorinated diaryl sulfides as serotonin transporter ligands: synthesis, structure-activity relationship study, and in vivo evaluation of fluorine-18-labeled compounds as PET imaging agents” (J Med Chem, 2005).

Legend:
Conditions in all cases: tested as the 18F-labelled form
[1] = species on record: Rattus norvegicus; assay: Regional uptake of [18F]AFA in thalamus of rat pretreated with compound GBR-12935; n=3; format: functional, organism-based
In short: (§1)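 Male Sprague-Dawley rats, three per group, received blocker (2 mg/kg iv in saline) or saline only (controls) 10–15 min before about 20 µCi of tail-vein F-18 radioligand. Killed 60 min after tracer. Blood and brain regions weighed and gamma-counted. %ID/g was decay- and tail-corrected; mean ± SD.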

[2] = species on record: Rattus norvegicus; assay: Regional uptake of [18F]-AFA in striatum of rat pretreated with compound GBR-12935; n=3; format: functional, organism-based; in short: as §1
[3] = species on record: Rattus norvegicus; assay: Regional uptake of [18F]AFA in thalamus of rat pretreated with compound citalopram; n=3; format: functional, organism-based; in short: as §1
[4] = species on record: Rattus norvegicus; assay: Regional uptake of [18F]AFA in cerebellum of rat pretreated with compound GBR-12935; n=3; format: functional, organism-based; in short: as §1
[5] = species on record: Rattus norvegicus; assay: Regional uptake of [18F]AFA in hippocampus of rat pretreated with compound citalopram; n=3; format: functional, organism-based; in short: as §1
[6] = target: Sodium-dependent serotonin transporter (Rattus norvegicus) (UniProt P31652); assay: Specific binding of [18F]-AFA in rat striatum after citalopram treatment; n=3; format: functional, tissue-based
Sequence of Sodium-dependent serotonin transporter (Rattus norvegicus) (P31652 whole entry): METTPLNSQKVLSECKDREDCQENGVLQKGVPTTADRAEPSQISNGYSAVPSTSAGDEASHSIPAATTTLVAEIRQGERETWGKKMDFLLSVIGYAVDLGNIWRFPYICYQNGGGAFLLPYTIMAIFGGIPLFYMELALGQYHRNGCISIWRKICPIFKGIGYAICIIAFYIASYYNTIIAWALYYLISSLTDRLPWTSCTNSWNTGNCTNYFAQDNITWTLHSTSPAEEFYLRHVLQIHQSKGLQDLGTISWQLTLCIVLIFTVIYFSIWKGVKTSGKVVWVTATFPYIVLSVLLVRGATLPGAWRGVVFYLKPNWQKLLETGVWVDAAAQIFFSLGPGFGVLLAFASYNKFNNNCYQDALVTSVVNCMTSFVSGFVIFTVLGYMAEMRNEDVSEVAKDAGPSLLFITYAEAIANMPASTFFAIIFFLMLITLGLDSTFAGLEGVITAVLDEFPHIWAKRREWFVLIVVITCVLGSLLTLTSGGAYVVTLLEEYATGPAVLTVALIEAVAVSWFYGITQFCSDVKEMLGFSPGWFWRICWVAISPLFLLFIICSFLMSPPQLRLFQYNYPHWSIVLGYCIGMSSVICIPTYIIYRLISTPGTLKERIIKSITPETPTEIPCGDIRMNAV
In short: (§2)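 Rats, three per group, were pretreated iv with blocker at 2 mg/kg in saline, or with saline as control, 10–15 min before tail-vein F-18 radioligand (about 20 µCi). Killed at 60 min and regional %ID/g determined. Specific binding = (region activity − cerebellum activity)/cerebellum activity; mean ± SD.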

[7] = species on record: Rattus norvegicus; assay: Regional uptake of [18F]-AFA in hypothalamus of rat pretreated with compound nisoxetine; n=3; format: functional, organism-based; in short: as §1
[8] = species on record: Rattus norvegicus; assay: Regional uptake of [18F]AFA in hippocampus of rat pretreated with compound 7f; n=3; format: functional, organism-based
[9] = target: Sodium-dependent serotonin transporter (Rattus norvegicus) (UniProt P31652); assay: Specific binding of [18F]AFA in rat thalamus after GBR-12935 treatment; n=3; format: functional, tissue-based; in short: as §2
[10] = species on record: Rattus norvegicus; assay: Regional uptake of [18F]AFA in striatum of rat pretreated with compound citalopram; n=3; format: functional, organism-based; in short: as §1
[11] = target: Sodium-dependent serotonin transporter (Rattus norvegicus) (UniProt P31652); assay: Specific binding in rat hypothalamus at 90 min postinjection in vivo; format: functional, organism-based
In short: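 Male Sprague-Dawley rats, n=3 per time point, received about 20 µCi of F-18 radioligand in saline iv by tail vein and were killed at 10–120 min. %ID/g was measured with decay and tail-residual correction. Hypothalamic specific binding = (%ID/g hypothalamus − %ID/g cerebellum)/%ID/g cerebellum; mean ± SD.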

[12] = target: Sodium-dependent serotonin transporter (Rattus norvegicus) (UniProt P31652); assay: Specific binding of [18F]AFA in rat hypothalamus after GBR-12935 treatment; n=3; format: functional, tissue-based; in short: as §2
[13] = target: Sodium-dependent serotonin transporter (Rattus norvegicus) (UniProt P31652); assay: Specific binding of [18F]AFA in rat striatum after GBR-12935 treatment; n=3; format: functional, tissue-based; in short: as §2
[14] = target: Sodium-dependent serotonin transporter (Rattus norvegicus) (UniProt P31652); assay: Specific binding of [18F]AFA in rat hypothalamus after citalopram treatment; n=3; format: functional, tissue-based; in short: as §2
[15] = species on record: Rattus norvegicus; assay: Regional uptake of [18F]AFA in frontal cortex of rat pretreated with compound citalopram; n=3; format: functional, organism-based; in short: as §1
[16] = species on record: Rattus norvegicus; assay: Regional uptake of [18F]AFA in hypothalamus of rat pretreated with compound citalopram; n=3; format: functional, organism-based; in short: as §1
[17] = target: Sodium-dependent serotonin transporter (Rattus norvegicus) (UniProt P31652); assay: Specific binding of [18F]AFA in rat hypothalamus after nisoxetine treatment; n=3; format: functional, tissue-based; in short: as §2
[18] = species on record: Rattus norvegicus; assay: Regional uptake of [18F]-AFA in blood of rat pretreated with compound citalopram; n=3; format: functional, organism-based; in short: as §1
[19] = target: Sodium-dependent serotonin transporter (Rattus norvegicus) (UniProt P31652); assay: Specific binding of [18F]AFA in rat hippocampus after GBR-12935 treatment; n=3; format: functional, tissue-based; in short: as §2
[20] = target: Sodium-dependent serotonin transporter (Rattus norvegicus) (UniProt P31652); assay: Specific binding of [18F]AFA in rat frontal cortex after nisoxetine treatment; n=3; format: functional, tissue-based; in short: as §2
[21] = species on record: Rattus norvegicus; assay: Regional uptake of [18F]AFA in hippocampus of rat pretreated with compound nisoxetine; n=3; format: functional, organism-based; in short: as §1
[22] = species on record: Rattus norvegicus; assay: Regional uptake of [18F]AFA in hippocampus of rat pretreated with compound GBR-12935; n=3; format: functional, organism-based; in short: as §1
[23] = species on record: Rattus norvegicus; assay: Regional uptake of [18F]AFA in hypothalamus of rat pretreated with compound GBR-12935; n=3; format: functional, organism-based; in short: as §1
[24] = species on record: Rattus norvegicus; assay: Regional uptake of [18F]AFA in blood of rat pretreated with compound nisoxetine; n=3; format: functional, organism-based; in short: as §1
[25] = species on record: Rattus norvegicus; assay: Regional uptake of [18F]-AFP in striatum of rat pretreated with compound 7f; n=3

**Q.** For CN(C)Cc1ccccc1Sc1ccc(CCCF)cc1N, which Uptake [1] is on record?
**A.** 0.18 %ID/g

**Q.** What about the Uptake [2] of the same molecule?
**A.** 0.17 %ID/g

**Q.** And the Uptake [3]?
**A.** 0.15 %ID/g

**Q.** And the Uptake [4]?
**A.** 0.09 %ID/g

**Q.** What about the Uptake [5] of the same molecule?
**A.** 0.11 %ID/g

**Q.** What about the Specific binding [6] of the same molecule?
**A.** 0.45 %ID/g

**Q.** And the Uptake [7]?
**A.** 0.15 %ID/g

**Q.** And the Uptake [8]?
**A.** 0.08 %ID/g

**Q.** And the Specific binding [9]?
**A.** 0.98 %ID/g

**Q.** What about the Uptake [10] of the same molecule?
**A.** 0.12 %ID/g

**Q.** What about the Specific binding (dimensionless ratio) [11] of the same molecule?
**A.** 1.85

**Q.** What about the Specific binding [12] of the same molecule?
**A.** 0.87 %ID/g

**Q.** What about the Specific binding [13] of the same molecule?
**A.** 0.84 %ID/g

**Q.** What about the Specific binding [14] of the same molecule?
**A.** 0.66 %ID/g

**Q.** What about the Uptake [15] of the same molecule?
**A.** 0.16 %ID/g

**Q.** What about the Uptake [16] of the same molecule?
**A.** 0.13 %ID/g

**Q.** And the Specific binding [17]?
**A.** 0.84 %ID/g

**Q.** And the Uptake [18]?
**A.** 0.09 %ID/g

**Q.** What about the Specific binding [19] of the same molecule?
**A.** 0.77 %ID/g

**Q.** What about the Specific binding [20] of the same molecule?
**A.** 0.72 %ID/g

**Q.** And the Uptake [21]?
**A.** 0.16 %ID/g

**Q.** What about the Uptake [22] of the same molecule?
**A.** 0.16 %ID/g

**Q.** And the Uptake [23]?
**A.** 0.17 %ID/g

**Q.** What about the Uptake [24] of the same molecule?
**A.** 0.08 %ID/g

**Q.** What about the Uptake [25] of the same molecule?
**A.** 0.08 %ID/g
